Compound activity as filed in PubChem BioAssay.
Arrestin-AP2 inh: inhibitors of beta-arrestin/AP2 binding, primary screen, biochemical, GPCR trafficking, flow cytometry; beta-arrestin 1 C-terminal peptide binding to AP2 beta2-adaptin appendage (human); FITC-arrestin peptide / GST-AP2 beads; AP2 beta2 appendage carries R879A mutation; AID 504490, 2011; inhibition, % at 10 µM; hit rate 0.31% among 340,000;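 active = inhibition above a set limit, near 3 SD of compounds lacking own fluorescence, cut at about 54% in these data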;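 note: plate controls were DMSO wells for no effect and 5 µM unlabelled arrestin peptide for full effect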
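System: GST-AP2 R879A glutathione beads; medium: PBS, Tween 20 0.05%, BSA 0.1%; reagent: fluorescein-tagged arrestin peptide at 50 nM final; schedule: pre-incubation 12 min, peptide binding 1 h, room temperature; detection: flow cytometry, FL1 (488/535 nm); read-out: inhibition as reduced fluorescein signal on beads, percent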
PG9 binder: binders of HIV-1 gp120 antibody PG9, primary screen, biochemical, TR-FRET | TR-FRET gp120-PG9 antibody binding | AID 624416, 2012 | hit rate 0.43% among 360,000 | HIV-1 gp120 / PG9 antibody interaction | inhibition, % at 6.7 µM; in the data active = inhibition above about 8.5%
ABCB6 inh MLPCN: ABCB6 transporter inhibitors, primary screen, K562-ABCB6 cells, flow cytometry, MLPCN library. ATP-binding cassette sub-family B member 6 (Homo sapiens), Q9NP58. K562-ABCB6 porphyrin accumulation, 1 h; hits give low values. fluorescence ratio to DMSO, % at 10 µM. hit rate 0.19% among 360,000;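 active = fluorescence ratio to DMSO below 75%, the collection mean minus 3 SD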;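 note: signal is porphyrin accumulated inside mitochondria; 100% equals median channel fluorescence of DMSO control wells; lower ratio means ABCB6 inhibition with less porphyrin fluorescence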
iPSC survival up: enhancers of single-cell hiPSC survival, primary screen, ATPlite luminescence; 100% = ROCK inhibitor wells, 0% = DMSO; survival enhancement, % at 20 µM; hit rate 0.044% among 360,000; in the data active = survival enhancement above about 18%;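 note: cells exposed to compounds for 16 hours before the ATP read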
ABCB6 blocker 1: ABCB6 transporter inhibitors, confirmation, K562-ABCB6 cells, flow cytometry, cherry pick 1 | shares compounds with ABCB6 inh MLPCN | K562-ABCB6 porphyrin accumulation, 1 h; hits give low values | ratio response (% of DMSO), % at 10 µM | 700 tested, under 10 active | AID 602430, 2012;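 active = repeat-averaged ratio response below 75% of DMSO, the collection mean minus 3 SD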;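 note: median porphyrin fluorescence at 575 nm with 488 nm excitation from mitochondria; lower ratio means less porphyrin signal so ABCB6 inhibition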
The depositor's hits bear a star. Compounds with a hit are over-represented: about 0.89% of the library has one in this group of screens.

Screening COc1ccc2nc(SCC(=O)NC3CCCCC3)[nH]c2c1 returned Arrestin-AP2 inh 23, PG9 binder 1, ABCB6 inh MLPCN 94 and iPSC survival up 0.
`COCCCNC(=O)C[C@H]1C[C@@]2(C(=O)OC)C(=C[C@H](C3CCCC3)O[C@@H]2C)N(Cc2ccccc2)C1=O` gave PG9 binder 3.
For CC1(C(=O)NS(=O)(=O)c2ccccc2C(F)(F)F)CCN1C(=O)C1CCCCC1 (stereo not given) the results were PG9 binder 0, ABCB6 inh MLPCN 62*, iPSC survival up 0 and ABCB6 blocker 1 100.
For C=CCn1c(=NC(=O)c2cccs2)sc2cccc(OC)c21 the results were Arrestin-AP2 inh 40, PG9 binder 0, ABCB6 inh MLPCN 96 and iPSC survival up 0.
Screening CN(C)CCCNC(=O)c1c(N)[nH]c(C(=O)c2ccc(Br)cc2)c1-c1ccc(Br)cc1 returned PG9 binder 1.
For COc1ccc(OC)c(S(=O)(=O)NC(=O)C2(C)CCN2C(=O)Cc2ccccc2Cl)c1 (stereo not given) the results were PG9 binder 1, ABCB6 inh MLPCN 97, iPSC survival up -2 and ABCB6 blocker 1 98.
For CC1(C(=O)Nc2cccnc2)Cc2c(-c3ccc4c(c3)OCO4)ccnc2O1 (stereo not given) the results were PG9 binder -2, ABCB6 inh MLPCN 94, iPSC survival up 0 and ABCB6 blocker 1 99.
Screening CC(=O)Nc1cccc(NC(=O)c2sc3ncn(CC(=O)N4CCCCC4)c(=O)c3c2C)c1 returned Arrestin-AP2 inh 20, PG9 binder 0, ABCB6 inh MLPCN 101, iPSC survival up 0 and ABCB6 blocker 1 99.
For O=C(CN1CCCCC1)Nc1cccc(Br)c1 the results were Arrestin-AP2 inh 16, PG9 binder 1, ABCB6 inh MLPCN 69*, iPSC survival up -1 and ABCB6 blocker 1 98.
For COc1ccccc1C(=O)Nc1ccnn1C1CCN(C(=O)c2ccoc2)CC1 the results were Arrestin-AP2 inh -6, PG9 binder -1, ABCB6 inh MLPCN 74*, iPSC survival up 0 and ABCB6 blocker 1 98.
For COc1cccc(-c2nnc(SCC3CNC(=O)O3)n2-c2ccc(Cl)cc2)c1 (stereo not given) the results were Arrestin-AP2 inh -3, PG9 binder 0, ABCB6 inh MLPCN 67*, iPSC survival up 0 and ABCB6 blocker 1 99.
`COC(=O)c1cc(S(=O)(=O)NCC2CCN(C(=O)C(=O)c3cccs3)CC2)cs1` gave PG9 binder -2.
For CCN1CCN(S(=O)(=O)c2ccc(OC)c(Br)c2)CC1 the results were Arrestin-AP2 inh 4, PG9 binder 2, ABCB6 inh MLPCN 74*, iPSC survival up -2 and ABCB6 blocker 1 100.
For Cn1c(=O)c2c(ncn2CC(=O)NC(C)(C)C)n(C)c1=O the results were Arrestin-AP2 inh -7, PG9 binder -1, ABCB6 inh MLPCN 74*, iPSC survival up -1 and ABCB6 blocker 1 99.
For CCN1C(=O)c2ccccc2S(=O)(=O)c2ccc(C(=O)NCCCN(CC(C)C)CC(C)C)cc21 the results were Arrestin-AP2 inh -11, PG9 binder -1, ABCB6 inh MLPCN 66*, iPSC survival up 1 and ABCB6 blocker 1 101.
For Cc1cccnc1NC(=O)CNC(=O)c1sc2ccccc2c1Cl the results were Arrestin-AP2 inh -6, PG9 binder 1, ABCB6 inh MLPCN 97 and iPSC survival up 5.
For CC(C)(C(=O)N1CCC1(C)C(=O)NS(=O)(=O)c1cccc(F)c1)c1ccccc1 (stereo not given) the results were PG9 binder 0, ABCB6 inh MLPCN 98 and iPSC survival up -2.
`Cc1cc(O)cc(=O)n1-c1cccc([N+](=O)[O-])c1` gave PG9 binder -2.
Screening O=C(Nc1cnccn1)Nc1ccccc1Cl returned Arrestin-AP2 inh 2, PG9 binder -4, ABCB6 inh MLPCN 96 and iPSC survival up 9.
For Cc1ccc(NC(=O)COC(=O)CCCC2=NS(=O)(=O)c3ccccc3N2)cc1C the results were Arrestin-AP2 inh 2, PG9 binder 0, ABCB6 inh MLPCN 10*, iPSC survival up 0 and ABCB6 blocker 1 99.
For COc1ccc(Cl)cc1NC(=O)COC(=O)CCCC1=NS(=O)(=O)c2ccccc2N1 the results were Arrestin-AP2 inh -17, PG9 binder -1, ABCB6 inh MLPCN 101, iPSC survival up 0 and ABCB6 blocker 1 102.
